Reference: ChEMBL document CHEMBL1121810, “Antihypertensive activity of 6-arylpyrido[2,3-d]pyrimidin-7-amine derivatives” (1981)

Columns and labels:
Assay type in all cases: functional
Conditions in all cases: route oral
[1] = tested on: Rattus norvegicus; assay: Maximum percent decrease in heart rate of spontaneously hypertensive rats, 6 hours after peroral administration of 50 mg/kg of compound
Method in brief: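 Conscious male SHR (Kyoto-Wistar origin, 22-24 weeks, 250-350 g; mean BP >150 mmHg, pulse pressure >25 mmHg) with indwelling catheters, ~0.8 mL heparinized saline/day. Dosed by gavage as a 4% gum acacia suspension, 2 mL/kg, free-base doses, 3-4 rats per group. Heart rate was derived from the pulsatile pressure signal, sampled 3 min every 30 min, and 30-min means were compared with pretreatment values.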

[2] = tested on: Rattus norvegicus; assay: Blood pressure rating in spontaneously hypertensive rats, 10 hr after peroral administration of 50 mg/kg of compound
Method in brief: (§1)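 Conscious male SHR (Kyoto-Wistar origin, 22-24 weeks, 250-350 g) with indwelling catheters, given about 160 units heparin/day in saline. Only rats with mean blood pressure >150 mmHg and pulse pressure >25 mmHg were used, in groups of 3-4. Dosing was oral gavage at 2 mL/kg in 4% gum acacia suspension, as free base. Pressure was sampled 3 min of every 30 min, and 30-min means were compared with pretreatment values.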

[3] = tested on: Rattus norvegicus; assay: Blood pressure rating in spontaneously hypertensive rats, 24 hr after peroral administration of 50 mg/kg of compound; method in brief: as §1
[4] = tested on: Rattus norvegicus; assay: Blood pressure rating in spontaneously hypertensive rats, 2 hr after peroral administration of 50 mg/kg of compound; method in brief: as §1
[5] = tested on: Rattus norvegicus; assay: Effect on heart rate of spontaneously hypertensive rats, 10 hr after peroral administration at 50 mg/kg
Method in brief: (§2)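 Heart rate was derived from the pulsatile arterial pressure signal in conscious catheterized male SHR (22-24 weeks, 250-350 g), with continuous monitoring sampled 3 min per 30 min. Drug was given by gavage as a 4% gum acacia suspension at 2 mL/kg, dose as free base, to groups of 3-4 rats with mean pressure >150 mmHg. Individual 30-min means were compared with pretreatment values.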

[6] = tested on: Rattus norvegicus; assay: Effect on heart rate of spontaneously hypertensive rats, 2 hr after peroral administration at 50 mg/kg; method in brief: as §2
[7] = tested on: Rattus norvegicus; assay: Effect on heart rate of spontaneously hypertensive rats, 24 hr after peroral administration at 50 mg/kg; method in brief: as §2

| SMILES | Decrease [1] | Activity rating [2] | Activity rating [3] | Activity rating [4] | Activity rating [5] | Activity rating [6] | Activity rating [7] |
| --- | --- | --- | --- | --- | --- | --- | --- |
| Nc1nc2nc(/C=C/c3ccccc3)ncc2cc1-c1c(Cl)cccc1Cl | 13% | 1 | 0 | 0 |  |  |  |
| Cc1cccc(-c2cc3cncnc3nc2N)c1C |  |  |  |  | 0 | 0 | 0 |
| CCc1ncc2cc(-c3ccccc3C)c(N)nc2n1 |  |  |  |  | 0 | 0 | 0 |
| Cc1ncc2cc(-c3cccc(Cl)c3Cl)c(N)nc2n1 |  |  |  |  | 0 | 0 | 0 |
| Cc1ncc2cc(-c3ccccc3C(F)(F)F)c(N)nc2n1 |  |  |  |  | 0 | 0 | 0 |
| CCOc1nc(C)nc2nc(N)c(-c3c(Cl)cccc3Cl)cc12 |  | 0 | 0 | 0 |  |  |  |
| Nc1nc2nc(C3CC3)ncc2cc1-c1ccccc1Br |  | 0 | 0 | 0 |  |  |  |
| Cc1nc(N)c2cc(-c3c(Cl)cccc3Cl)c(N)nc2n1 |  |  |  |  | 0 | 0 | 0 |
| CCc1ncc2cc(-c3c(Cl)cccc3Cl)c(N)nc2n1 | 15% |  |  |  | 1 | 0 | 0 |
| Nc1nc2ncncc2cc1-c1ccccc1 |  |  |  |  | 0 | 0 | 0 |
| Nc1nc2nc(C3CC3)ncc2cc1-c1c(Cl)cccc1Cl |  | 0 | 0 | 0 |  |  |  |
| Cc1ncc2cc(-c3ccccc3I)c(N)nc2n1 |  |  |  |  | 0 | 0 | 0 |
| Cc1ccccc1-c1cc2cnc(C3CC3)nc2nc1N |  | 0 | 0 | 0 |  |  |  |
| Cc1ncc2cc(-c3cccnc3)c(N)nc2n1 |  |  |  |  | 0 | 0 | 0 |
| Nc1nc2ncncc2cc1-c1cccnc1 |  |  |  |  | 0 | 0 | 0 |
| Cc1ncc2cc(-c3ccccc3F)c(N)nc2n1 |  |  |  |  | 0 | 0 | 0 |
| Cc1ncc2cc(-c3c(C)cccc3C)c(N)nc2n1 |  |  |  |  | 0 | 0 | 0 |
| Nc1nc2ncncc2cc1-c1ccccc1C(F)(F)F |  |  |  |  | 0 | 0 | 0 |
| Nc1nc2nc(C(F)(F)F)ncc2cc1-c1c(Cl)cccc1Cl |  |  |  |  | 0 | 0 | 0 |
| Cc1ncc2cc(-c3cccc(Br)c3C)c(N)nc2n1 |  |  |  |  | 0 | 0 | 0 |
| Cc1ncc2cc(-c3ccc(Cl)cc3)c(N)nc2n1 |  |  |  |  | 0 | 0 | 0 |
| CCc1ncc2cc(-c3ccccc3Cl)c(N)nc2n1 |  |  |  |  | 0 | 0 | 0 |
| Cc1ncc2cc(-c3ccc([N+](=O)[O-])cc3)c(N)nc2n1 |  | 0 | 0 | 0 |  |  |  |
| Cc1ncc2cc(-c3cccc(C)c3C)c(N)nc2n1 |  |  |  |  | 0 | 0 | 0 |
| Cc1ncc2cc(-c3ccc(Cl)c(Cl)c3)c(N)nc2n1 |  |  |  |  | 0 | 0 |  |
| Cc1ncc2cc(-c3ccco3)c(N)nc2n1 |  | 0 | 0 | 0 |  |  |  |
| CCc1ccccc1-c1cc2cnc(C)nc2nc1N |  |  |  |  | 0 | 0 | 0 |
| Cc1ncc2cc(-c3ccccc3)c(N)nc2n1 |  |  |  |  | 0 | 0 | 0 |
